Results reported in ChEMBL document CHEMBL4414567, “α-Pyrone and Sterol Constituents of Penicillium aurantiacobrunneum, a Fungal Associate of the Lichen Niebla homalea” (J Nat Prod, 2019).

Assays:
Format in all cases: functional, cell-based
[1] = test system: HT-29; assay: Antiproliferative activity against human HT-29 cells measured after 72 hrs by sulforhodamine B assay; settings: HT-29, 72 h
Outline: (§1)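 SRB antiproliferation assay: cells seeded at 100,000 cells per mL in 96-well plates, incubated with compound 72 h at 37 °C in 95% air/5% CO2; sulforhodamine B staining read-out; three independent experiments, each in triplicate.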

[2] = test system: MCF7; assay: Antiproliferative activity against human MCF7 cells measured after 72 hrs by sulforhodamine B assay; settings: MCF7, 72 h
Outline: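 SRB assay. MCF-7 cells grown in RPMI-1640 with L-glutamine, 10% FBS and 1% antibiotic-antimycotic, at 37 °C in 95% air/5% CO2, and subcultured at 80–90% confluence. Seeded at 6000 cells per mL in 96-well plates, exposed for 72 h at 37 °C, then read by sulforhodamine B staining. Three independent experiments, each in triplicate.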

[3] = test system: A2780; assay: Antiproliferative activity against human A2780 cells measured after 72 hrs by sulforhodamine B assay; settings: A2780, 72 h
Outline: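 A2780 cells grown in RPMI-1640 with L-glutamine, 10% FBS and 1% antibiotic-antimycotic, 37 °C, 5% CO2, subcultured at 80–90% confluence; seeded at 25000 cells per mL in 96-well plates; compound exposure 72 h at 37 °C; sulforhodamine B read-out; three independent experiments, each in triplicate.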

[4] = test system: HeLa; assay: Antiproliferative activity against human HeLa cells measured after 72 hrs by sulforhodamine B assay; outline: as §1
[5] = test system: DU-145; assay: Antiproliferative activity against human DU145 cells measured after 72 hrs by sulforhodamine B assay; settings: DU-145, 72 h; outline: as §1

| IC50 [1] [µM] | IC50 [2] [µM] | IC50 [3] [µM] | IC50 [4] [µM] | IC50 [5] [µM] | SMILES |
| --- | --- | --- | --- | --- | --- |
| 9.8 | > 10 | > 10 | > 10 | > 10 | C=C(CC[C@]1(C)O[C@@H]2O[C@@]34[C@H](O)C[C@H]5C[C@@H](O)CC[C@]5(C)[C@H]3CC[C@]23[C@H]4[C@H](O)C[C@@H]31)C(C)C |
| > 10 | > 10 | > 10 | > 10 | > 10 | C=C(CC[C@@]1(C)O[C@H]2O[C@H]3C[C@H]1[C@]21CC[C@@H]2[C@@]4(C)CC[C@H](O)C[C@@H]4C[C@H](O)[C@@]2(O)[C@H]31)C(C)C |
|  |  | 0.018 |  | 0.001 | CC(=O)O[C@H]1C(=O)[C@@]2(C)[C@H]([C@H](OC(=O)c3ccccc3)[C@]3(O)C[C@H](OC(=O)[C@H](O)[C@@H](NC(=O)c4ccccc4)c4ccccc4)C(C)=C1C3(C)C)[C@]1(OC(C)=O)CO[C@@H]1C[C@@H]2O [PACLITAXEL] |

| SMILES | IC50 [1] [µM] | IC50 [2] [µM] | IC50 [3] [µM] | IC50 [4] [µM] | IC50 [5] [µM] |
| --- | --- | --- | --- | --- | --- |
| COc1cc(=O)oc(/C=C/C=C/C=C/C(C)=C/[C@]2(C)O[C@H](C)[C@](C)(O)[C@@H]2O)c1C | > 10 | 4.2 to 6 | 5.7 to 8.2 | > 10 | > 10 |
